This is a sample that favours compounds with a hit; in the whole collection about 2.1% have one here.
RanGTP-Imp inh: inhibitors of RanGTP-importin-beta interaction, primary screen, biochemical, FRET, CFP-Ran, YFP-importin-beta, homogeneous; Ran GTPase (GTP-bound) - importin-beta complex; cell-free CFP-Ran/YFP-importin-beta FRET ratio; inhibition, % (no concentration beside the values); actives 1.1% (n = 300,000); AID 2216, 2009;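 active means more than half of the replicate wells show a fall in the fluorescence ratio signal beyond about 16%, limit read from the data, passing the limit was not always enough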
Runt-CBFb FRET: inhibitors of RUNX1 Runt–CBFb binding, primary screen, biochemical, FRET, Cerulean-Runt, Venus-CBFb, uHTS; Runt-related transcription factor 1 (Homo sapiens) + Core-binding factor subunit beta …; Cerulean-Runt/Venus-CBFb FRET ratio 530/480, 1 h; inhibition, % at 20 µM; actives 0.46% (n = 220,000); AID 1496, 2009;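 active means inhibition over about 50% at 20 µM in the single-dose screen, limit read from the data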
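Buffer or medium: Tris pH 7.5 buffer with BSA. Assay system: Cerulean-labeled Runt domain protein. Amount: each fluorescent fusion protein 100 nM. Read-out basis: loss of energy transfer signal. Incubation: 1 h compound exposure, room temperature. Probe or stimulus: Venus-CBFb binding partner, 100 nM. Detection: FRET, excitation 422 nm, emission at 530 and 480 nm.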
m-calpain inh: inhibitors of pig calpain II, primary screen, biochemical, fluorogenic peptide substrate, 1536-well; actives 0.37% (n = 220,000); purified calpain II, 30 min; AID 1236, 2008; inhibition, % at 16 µM;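 active means inhibition above about 50%, limit read from the data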
Runt-SMMHC FRET: inhibitors of RUNX1 Runt–CBFb-SMMHC binding, primary screen, biochemical, FRET, Cerulean-Runt, Venus-CBFb-SMMHC, uHTS | AID 1434, 2008 | inhibition, % at 20 µM | actives 0.74% (n = 220,000) | Cerulean-Runt/Venus-CBFb-SMMHC FRET ratio 530/480, 1 h | Runt-related transcription factor 1 (Homo sapiens) + Core-binding factor subunit beta …;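 active means mean inhibition across duplicate retests at 20 µM reaching about 50%, limit read from the data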;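 further: inhibitors lower the FRET ratio by blocking Runt binding to CBFb-SMMHC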
FAS TE block: FAS thioesterase domain inhibitors, primary screen, biochemical, fluorescence intensity, uHTS | Fatty acid synthase (Homo sapiens), P49327 | recombinant FAS-TE, OMFH fluorogenic substrate, fluorescence endpoint | inhibition, % at 15 µM | actives 0.67% (n = 360,000) | AID 602261, 2012;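 active means compounds whose normalised, plate-corrected inhibition of enzyme fluorescence in the single-dose primary screen is 50% or more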
YIC counter: YIC intramolecular FRET probe signal interference, dose response, counter-screen for RanGTP-importin-beta inhibitor project, biochemical, fluorescence FRET; actives 40% (n = 1,000); Purified YIC probe, intramolecular FRET ratio YFP/CFP; IC50, µM; shares compounds with RanGTP-Imp inh; AID 435026, 2010;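 active means fitted half-maximal inhibitory concentration no more than tenfold above the top dose tested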
Of the large screens only hits and unclear results are named; the others gave an inactive call (follow-up assays come after a bar, where shown).

COC(=O)c1sccc1NC(=O)c1csc(C)c1	RanGTP-Imp inh 19 | YIC counter inactive
Clc1ccc(/C=C/c2ncc3ccccn23)cc1	RanGTP-Imp inh 24 (no result: Runt-CBFb FRET, Runt-SMMHC FRET) | YIC counter 2.5
O=C(COC(=O)c1nc(Cl)ccc1Cl)NCc1cccs1	none (no result: Runt-CBFb FRET, m-calpain inh, Runt-SMMHC FRET)
CC(OC(=O)c1cccc(O)c1)C(=O)N(C)Cc1ccccc1 (stereo unspecified)	none (no result: Runt-CBFb FRET, m-calpain inh, Runt-SMMHC FRET)
CCc1cc(=O)oc2cc(C)cc(OCC(=O)N3CCC(C(=O)O)CC3)c12	none (no result: Runt-CBFb FRET, m-calpain inh, Runt-SMMHC FRET)
CC1=Nc2ccccc2/C1=C\c1nc(-c2ccc(F)cc2)oc1O	RanGTP-Imp inh 22 | YIC counter inactive
CCCc1noc(-c2cccc([N+](=O)[O-])c2)n1	RanGTP-Imp inh 24 | YIC counter inactive
Cn1c(=O)cc(N2CCCCC2)[nH]c1=O	RanGTP-Imp inh 19 | YIC counter inactive
OC(c1ccccc1)(c1nc(/C=C/c2ccc(C(F)(F)F)cc2)cs1)C(F)(F)F (stereo unspecified)	none (no result: RanGTP-Imp inh, Runt-CBFb FRET, m-calpain inh, Runt-SMMHC FRET)
Cn1c2ccccc2c(=O)c2ccc(F)cc21	RanGTP-Imp inh 35 (no result: Runt-CBFb FRET, m-calpain inh, Runt-SMMHC FRET) | YIC counter 15
CCc1cc(=O)oc2c(CN3CCN(C)CC3)c(O)c(Cl)cc12	RanGTP-Imp inh 32, Runt-CBFb FRET 100, Runt-SMMHC FRET 91 | YIC counter 33
COc1ccc2cc1Oc1ccc(cc1)CC1c3c(cc(OC)c4c3Oc3cc5c(cc3O4)CCNC5C2)CCN1C (stereo unspecified)	none
Cc1ccc(N=Cc2cc3c(cc2[N+](=O)[O-])OCO3)cc1[N+](=O)[O-]	RanGTP-Imp inh 20 (no result: Runt-CBFb FRET, m-calpain inh, Runt-SMMHC FRET) | YIC counter inactive
CC1(C)CNC(=O)C=C(c2ccccc2)C1	RanGTP-Imp inh 23 | YIC counter inactive
COc1cc(C(=O)Nc2ccc(S(=O)(=O)N3CCc4ccccc43)cc2)cc(OC)c1OC	none
CCN(CC)c1c2c(c(C#N)c3nc4ccccc4n13)CCC2	RanGTP-Imp inh inconclusive
CCn1c(=O)cc(N2CCOCC2)[nH]c1=O	RanGTP-Imp inh 24 | YIC counter inactive
CCn1c(=O)cc(N2CCCCC2)[nH]c1=O	RanGTP-Imp inh 23 | YIC counter inactive
O=C(Cn1cnc2cc([N+](=O)[O-])ccc2c1=O)Nc1cccc(S(=O)(=O)N2CCCCC2)c1	none (no result: RanGTP-Imp inh, Runt-CBFb FRET, m-calpain inh, Runt-SMMHC FRET)
CCC(C)NC(=O)C1(N2C(=O)c3ccccc3C2=O)CCCC1 (stereo unspecified)	none (no result: RanGTP-Imp inh, Runt-CBFb FRET, m-calpain inh, Runt-SMMHC FRET)
CCCn1c(=O)c2c(C(=O)OCC)cc(-c3ccco3)nc2n(CCC)c1=O	none
CCN1CCc2nc(NC(=O)CC(c3ccccc3)c3ccccc3)sc2C1	RanGTP-Imp inh 31, Runt-SMMHC FRET 60 | YIC counter 16
COc1ccc(NC(=O)N(C)C[C@H]2Oc3c(NC(=O)NC(C)C)cccc3C(=O)N([C@H](C)CO)C[C@@H]2C)cc1	none (no result: RanGTP-Imp inh, Runt-CBFb FRET, m-calpain inh, Runt-SMMHC FRET)
CSc1ccc(S(=O)(=O)Nc2c(C)n(C)n(-c3ccccc3)c2=O)cc1	none (no result: Runt-CBFb FRET, m-calpain inh, Runt-SMMHC FRET)
CC/C(=N\NC(=O)c1cc(C2CC2)[nH]n1)c1ccccc1	RanGTP-Imp inh 38 (no result: Runt-CBFb FRET, m-calpain inh, Runt-SMMHC FRET) | YIC counter inactive
CCn1c(C(=O)Nc2ccsc2C(=O)OC)cc2sc(Cl)cc21	RanGTP-Imp inh 20 | YIC counter 47
O=C(CN1CCN(C/C=C/c2ccccc2)CC1)NC(=O)NC1CCCCC1	RanGTP-Imp inh 29 | YIC counter inactive
COCCOC(=O)C1=C(C)NC(=O)NC1c1cccc2ccccc12 (stereo unspecified)	RanGTP-Imp inh 22 (no result: Runt-CBFb FRET, m-calpain inh, Runt-SMMHC FRET) | YIC counter inactive
Cc1cccc(N2CCN(Cc3cn(C)nc3-c3ccccc3F)CC2)n1	none
COc1ccc(CN2C(=O)C(CC(=O)NCc3cccs3)CC(C(=O)N3CCOCC3)=C2C)cc1 (stereo unspecified)	none (no result: RanGTP-Imp inh, Runt-CBFb FRET, m-calpain inh, Runt-SMMHC FRET)
CCC(=O)N(Cc1cc2ccccc2[nH]c1=O)c1ccccc1OC	none (no result: Runt-CBFb FRET, m-calpain inh, Runt-SMMHC FRET)
O=c1[nH]c(-[n+]2ccc3ccccc3c2)c(/C=N/N=C(\[O-])c2ccccc2)s1	RanGTP-Imp inh 25 (no result: Runt-CBFb FRET, m-calpain inh, Runt-SMMHC FRET) | YIC counter inactive
CC(=O)c1c(C)[nH]c(C(=O)OCC(=O)c2ccc3c(c2)NC(=O)CO3)c1C	none (no result: RanGTP-Imp inh, Runt-CBFb FRET, m-calpain inh, Runt-SMMHC FRET)
Cc1cccc(-n2c(SCC(=O)N3CC(=O)Nc4ccccc43)nc3ccccc3c2=O)c1	none
Cc1ccc(NC(=O)COC(=O)Cc2ccsc2)c(C)c1	RanGTP-Imp inh 19 | YIC counter inactive

Screening data deposited in PubChem by several laboratories.
